Source: PubChem BioAssay AID488805 (Broad Institute, 2010)
Activity calls are given as the source filed them.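 How the source made its calls: active means luminescence gain over solvent baseline above 10% of the positive control response, limit may shift with hit yield; inactive means the rest, including opposite-direction effects.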

Test system: not listed separately
Test: compounds inducing hypoxia-responsive transcription – cell-based, U2OS HRE-luc, luminescence, dry powder, set 2, dose response (AID 488805)
Conditions: U2OS HRE-luciferase reporter, HIF pathway activation, luminescence; at 0.056 µM; hits give high values
How it was run: (§1)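 material = U2OS cells with HRE-luciferase reporter | quantity = 6,000 cells per well | times = compound exposure 24 h at 37 °C, 21% O2 | detection = luciferase luminescence measured with Steady-Glo reagent | dosing = compound dose series of 8 points, 3-fold steps | buffer or medium = phenol red-free DMEM with 10% fetal bovine serum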
In the case of `Cc1ccc(CNC(=O)c2cc(-c3ccccc3)on2)cc1`, the max activation is reported as -4.17% (inactive).
For `O=C(NC1CCc2ccccc2C1)c1cc(-c2ccccc2)on1` (stereo unspecified), the max activation was -4.31% (inactive).
With `O=C(NCCN1CCCCC1)c1cc(-c2ccccc2)on1` the max activation was -1.17% (inactive).
In the case of `Cn1c(NC(=O)c2cc(-c3ccccc3)on2)nc2ccccc21`, the max activation is reported as 1.19% (inactive).
For `O=C(Nc1nnc(-c2ccccc2)s1)c1cc(-c2ccccc2)on1`, the max activation was -3.85% (inactive).
With `O=C(Nc1ncc2ccccc2n1)c1cc(-c2ccccc2)on1` the max activation was 0.964% (inactive).
With `O=C(c1cc(-c2ccccc2)on1)N1CCC(CO)CC1` the max activation was -6.22% (inactive).
In the case of `O=C(NCc1ccccc1)c1cc(-c2ccccc2)on1`, the max activation is reported as 1.94% (inactive).

Same assay, conditions: U2OS HRE-luciferase reporter, HIF pathway activation, luminescence; at 0.16 µM; hits give high values
In the case of `O=C(NCC1CCCCC1)c1cc(-c2ccccc2)on1`, the max activation is reported as 1.14% (inactive).

Same assay, conditions: U2OS HRE-luciferase reporter, HIF pathway activation, luminescence; at 0.5 µM; hits give high values
With `O=C(Nc1cn2ccccc2n1)c1cc(-c2ccccc2)on1` the max activation was -5.84% (inactive).
In the case of `O=C(Nc1ncc(-c2ccccc2)o1)c1cc(-c2ccccc2)on1`, the max activation is reported as -7.77% (inactive).
With `Cn1c(-c2ccccc2)cnc1Nc1nc(-c2ccccn2)nnc1-c1ccccc1` the max activation was -0.998% (inactive).
With `Cc1ccccc1CNC(=O)c1cc(-c2ccccc2)on1` the max activation was 2.16% (inactive).
In the case of `O=C(Nc1ccc2ccccc2n1)c1cc(-c2ccccc2)on1`, the max activation is reported as -5.52% (inactive).
For `Cc1cccc(CNC(=O)c2cc(-c3ccccc3)on2)c1`, the max activation was -4.69% (inactive).
In the case of `CN(C)CCNC(=O)c1cc(-c2ccccc2)on1`, the max activation is reported as -2.73% (inactive).

Same assay, conditions: U2OS HRE-luciferase reporter, HIF pathway activation, luminescence; at 4.6 µM; hits give high values
For `O=C(c1cc(-c2ccccc2)on1)N1CCN(c2ccncc2)CC1`, the max activation was 6.21% (inactive).
For `CC(C)(C)CCNC(=O)c1cc(-c2ccccc2)on1`, the max activation was 1.55% (inactive).
For `O=C(Nc1nc2ccccc2s1)c1cc(-c2ccccc2)on1`, the max activation was -2.04% (inactive).
In the case of `O=C(NC1Cc2ccccc2C1)c1cc(-c2ccccc2)on1`, the max activation is reported as 2.61% (inactive).
In the case of `O=C(c1cc(-c2ccccc2)on1)N1CCC(N2CCOCC2)CC1`, the max activation is reported as 1.93% (inactive).
With `O=C(Nc1nc(-c2ccccc2)cs1)c1cc(-c2ccccc2)on1` the max activation was 6.53% (inactive).

Same assay, conditions: U2OS HRE-luciferase reporter, HIF pathway activation, luminescence; at 13.5 µM; hits give high values
With `O=C(NCC1CC1)c1cc(-c2ccccc2)on1` the max activation was 7.82% (inactive).
For `O=C(NCCCO)c1cc(-c2ccccc2)on1`, the max activation was 8.74% (inactive).

Same assay, conditions: U2OS HRE-luciferase reporter, HIF pathway activation, luminescence; at 38 µM; hits give high values
With `O=C(Nc1cnc2ccccc2c1)c1cc(-c2ccccc2)on1` the max activation was 2.22% (inactive).
For `O=C(c1cc(-c2ccccc2)on1)N1CCC(N2CCCC2)CC1`, the max activation was 3.88% (inactive).
In the case of `Cc1cccc(NC(=O)c2cc(-c3ccccc3)on2)n1`, the max activation is reported as -6.71% (inactive).
With `O=C(c1cc(-c2ccccc2)on1)N1CCc2cccnc21` the max activation was 2.94% (inactive).
With `Cc1ccc(NC(=O)c2cc(-c3ccccc3)on2)cn1` the max activation was 4.68% (inactive).
In the case of `CN1CCN(C(=O)c2cc(-c3ccccc3)on2)CC1`, the max activation is reported as -5.2% (inactive).
With `Cn1c(-c2ccccc2)cnc1NC(=O)c1cc(-c2ccccc2)on1` the max activation was 2.14% (inactive).

Test system: U2OS HRE-luciferase reporter, HIF pathway activation, luminescence
Test: as above
Conditions: not given
How it was run: as §1
`c1ccc(-c2nnc(-c3ccccn3)nc2N2CCC(N3CCOCC3)CC2)cc1` gave an AC50 of 8.79 µM.
Work on `c1ccc(-c2nnc(-c3ccccn3)nc2Nc2cnc3ccccc3n2)cc1` yielded an AC50 of 6.4 µM.
`Cc1ccc(Nc2nc(-c3ccccn3)nnc2-c2ccccc2)cn1` showed an AC50 of 27.9 µM.
With `c1ccc(-c2nnc(-c3ccccn3)nc2Nc2nc3ccccc3s2)cc1` the AC50 was 8.19 µM.
In the case of `OCC1CCN(c2nc(-c3ccccn3)nnc2-c2ccccc2)CC1`, the AC50 is reported as 18.7 µM.
For `c1ccc(-c2nnc(-c3ccccn3)nc2NCCN2CCOCC2)cc1`, the AC50 was 18.1 µM.
With `c1ccc(-c2nnc(-c3ccccn3)nc2NCC2CCCCC2)cc1` the AC50 was 3.12 µM.
With `Cc1ccccc1CNc1nc(-c2ccccn2)nnc1-c1ccccc1` the AC50 was 6.05 µM.
Compound `O=C(NCCCN1CCOCC1)c1cc(-c2ccccc2)on1` has an AC50 of 9.51 µM.
Compound `Cc1cccc(CNc2nc(-c3ccccn3)nnc2-c2ccccc2)c1` has an AC50 of 3.29 µM.
In the case of `Cc1cccc(Nc2nc(-c3ccccn3)nnc2-c2ccccc2)n1`, the AC50 is reported as 25.6 µM.
Compound `OCCCNc1nc(-c2ccccn2)nnc1-c1ccccc1` has an AC50 of 21.3 µM.
Work on `CN1CCN(c2nc(-c3ccccn3)nnc2-c2ccccc2)CC1` yielded an AC50 of 14.5 µM.
`c1ccc(-c2nnc(Nc3nc(-c4ccccn4)nnc3-c3ccccc3)s2)cc1` gave an AC50 of 6.81 µM.
For `C=CCNc1nc(-c2ccccn2)nnc1-c1ccccc1`, the AC50 was 8.3 µM.
In the case of `c1ccc(-c2nnc(-c3ccccn3)nc2N2CCN(c3ccncc3)CC2)cc1`, the AC50 is reported as 8.32 µM.
In the case of `c1ccc(-c2nnc(-c3ccccn3)nc2NCCCN2CCOCC2)cc1`, the AC50 is reported as 11 µM.
`c1ccc(-c2nnc(-c3ccccn3)nc2NCC2CC2)cc1` gave an AC50 of 12.3 µM.
Work on `Cc1ccc(CNc2nc(-c3ccccn3)nnc2-c2ccccc2)cc1` yielded an AC50 of 3.29 µM.
`O=C(NCCCCO)c1cc(-c2ccccc2)on1` gave an AC50 of 10.5 µM.
`CC(C)(C)CCNc1nc(-c2ccccn2)nnc1-c1ccccc1` showed an AC50 of 2.59 µM.
For `c1ccc(CNc2nc(-c3ccccn3)nnc2-c2ccccc2)cc1`, the AC50 was 7.03 µM.
`O=C(NCCCn1ccnc1)c1cc(-c2ccccc2)on1` gave an AC50 of 8.16 µM.
Compound `CN(C)c1nc(-c2ccccn2)nnc1-c1ccccc1` has an AC50 of 11.7 µM.
Compound `c1ccc(-c2csc(Nc3nc(-c4ccccn4)nnc3-c3ccccc3)n2)cc1` has an AC50 of 2.84 µM.
